In assay [1] the target is T1, Eg5 (kinesin-5) (Xenopus laevis, UniProt P28025).
T1 sequence (P28025 1-368): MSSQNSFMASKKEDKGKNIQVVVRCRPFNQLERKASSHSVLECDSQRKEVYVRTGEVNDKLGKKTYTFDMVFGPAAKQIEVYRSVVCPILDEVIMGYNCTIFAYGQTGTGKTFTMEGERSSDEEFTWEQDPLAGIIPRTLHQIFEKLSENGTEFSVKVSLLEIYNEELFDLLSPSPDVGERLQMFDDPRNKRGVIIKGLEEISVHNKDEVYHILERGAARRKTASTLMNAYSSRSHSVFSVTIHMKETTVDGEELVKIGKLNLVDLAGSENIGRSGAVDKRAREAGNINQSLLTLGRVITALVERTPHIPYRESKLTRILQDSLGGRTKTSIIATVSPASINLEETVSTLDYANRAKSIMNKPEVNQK
The assay is described as follows: microtubule shrinkage assay with purified Eg5M plus inhibitor. The class given is biochemical. The procedure, abridged: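 Shrinkage run in BRB80 with oxygen scavenger and 0.2 mg/mL casein. Microtubules are grown from Cy5/biotin GMPCPP seeds with TMR-labeled bovine brain tubulin, 5 mM Mg-ATP and 2 mM Mg-GTP, ±His-purified motor (E. coli-expressed), for 20 min at 37°C. Catastrophe is triggered by flowing in 22°C tubulin-free buffer holding the same motor concentration. Shrinkage velocities come from tracked ends imaged on stage.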

In assay [2] the target is T1, Eg5 (kinesin-5). The assay is described as follows: microtubule shrinkage assay with purified Eg5M in AMPPNP. It is filed as biochemical.

As for `CC(C)(C)c1ccc2cc(C#N)c(C#N)cc2c1` [BRD9876], at Eg5 (kinesin-5) [1], the “microtubule shrinkage assay with purified Eg5M plus inhibitor (TIRF)” value is listed as 0.2 nm/s.

Regarding `Nc1ncnc2c1ncn2[C@@H]1O[C@H](CO[P@](=O)(O)O[P@](=O)(O)NP(=O)(O)O)[C@@H](O)[C@H]1O` [AMPPNP], the “microtubule shrinkage assay with purified Eg5M in AMPPNP (TIRF)” value on Eg5 (kinesin-5) [2] is listed as 0.5 nm/s.

Source of the values: publication PMC6684259 (Current biology : CB, 2019).
